Test results from ChEMBL document CHEMBL1132112, “Novel modifications in the alkenyldiarylmethane (ADAM) series of non-nucleoside reverse transcriptase inhibitors” (J Med Chem, 1999).
pEC50, pIC50: −log10 of the molar value.

What was measured:
CEM-SS [1] = assay: Fold resistance of HIV-1 RT containing the specified mutation K101E in CEM-SS cells.; type: functional, Homo sapiens
CEM-SS [2] = assay: Fold resistance of HIV-1 RT containing the specified mutation V106A in CEM-SS cells.; type: functional, Homo sapiens
CEM-SS [3] = assay: Fold resistance of HIV-1 RT containing the specified mutation K103N in CEM-SS cells; NC=No significant change in sensitivity; type: functional, cell-based; settings: Homo sapiens
CEM-SS [4] = assay: Fold resistance of HIV-1 RT containing the specified mutation Y181C in CEM-SS cells.; type: functional, Homo sapiens
CEM-SS [5] = assay: Fold resistance of HIV-1 RT containing the specified mutation A98G in CEM-SS cells.; type: functional, Homo sapiens
CEM-SS [6] = assay: Fold resistance of the specific mutation in RT to the compound; S=Enhanced sensitivity; type: functional, cell-based; settings: Homo sapiens
CEM-SS [7] = assay: Fold resistance of HIV-1 RT containing the specified mutation Y188C in CEM-SS cells.; type: functional, Homo sapiens
CEM-SS [8] = assay: Fold resistance of HIV-1 RT containing the specified mutation 4X AZT in CEM-SS cells; S=Enhanced sensitivity; type: functional, cell-based; settings: Homo sapiens
CEM-SS [9] = assay: Fold resistance of HIV-1 RT containing the specified mutation V179D in CEM-SS cells.; type: functional, Homo sapiens
[10] = Therapeutic index was determined for the compound as CC50/EC50; settings: read-out: TI
Method in brief: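 Ratio of CC50 (XTT viability, uninfected CEM-SS) to EC50 (XTT protection from HIV-1 RF cytopathicity in CEM-SS). Both values come from triplicates on each plate, two sister plates averaged. NA means no antiviral inhibition up to the cytotoxic concentration.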

[11] = molecular target: T1, Human immunodeficiency virus type 1 reverse transcriptase (Human immunodeficiency virus 1, UniProt Q72547); assay: Inhibition of HIV-1 Reverse transcriptase using poly-(ra)-oligo(dt) as the template primer.; settings: read-out: IC50
Method in brief: (§1)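 Purified p66/51 HIV-1 reverse transcriptase. Inhibition read as incorporation of [32P]-TTP into poly(rA)·oligo(dT) or of [32P]GTP into poly(rC)·oligo(dG) homopolymer template-primer.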

[12] = molecular target: T1, Human immunodeficiency virus type 1 reverse transcriptase; assay: Inhibition of HIV-1 Reverse transcriptase using poly-(rc)-oligo(dg) as the template primer.; method in brief: as §1
CEM-SS [13] = assay: 50% inhibitory concentration for cytopathicity of HIV-1 RF in CEM-SS cells.; type: functional, cell-based; settings: Homo sapiens
Method in brief: (§2)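 CEM-SS cells infected with HIV-1 RF; drug-induced protection from viral cytopathic effect read by XTT, as percent of uninfected drug-free control. EC50 is the concentration giving 50% protection. Triplicate wells on each plate, two sister plates; the plate EC50s (each a triplicate average) were averaged. XTT results were confirmed by supernatant RT and p24 levels. NA means no inhibition up to the concentration cytotoxic to uninfected cells.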

CCRF-CEM = assay: Concentration inhibiting 50% of mock-infected CEM cells.; type: functional; settings: Homo sapiens
Method in brief: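 Uninfected (mock-infected) CEM-SS cultures exposed to drug. Viability by XTT, expressed as percent of drug-free control. CC50 is the concentration causing 50% cell death. Triplicates on each plate, two sister plates averaged.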

[14] = molecular target: T1, Human immunodeficiency virus type 1 reverse transcriptase; assay: Inhibition of HIV-1 Reverse transcriptase using poly-(rc)-oligo(dg) as the template primer; NI=No inhibition
Method in brief: (§3)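 Purified p66/51 HIV-1 reverse transcriptase. Inhibition read as incorporation of [32P]-TTP into poly(rA)·oligo(dT) or of [32P]GTP into poly(rC)·oligo(dG) homopolymer template-primer. IC50 taken as concentration giving 50% inhibition.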

[15] = molecular target: T1, Human immunodeficiency virus type 1 reverse transcriptase; assay: Inhibition of HIV-1 Reverse transcriptase using poly-(ra)-oligo(dt) as the template primer; no inhibition; method in brief: as §3
CEM-SS [16] = assay: 50% inhibitory concentration for cytopathicity of HIV-1 RF in CEM-SS cells; NA=Not active (EC50 uM); type: functional, cell-based, Homo sapiens; method in brief: as §2
CEM-SS [17] = assay: 50% inhibitory concentration for cytopathicity of HIV-1 RF in CEM-SS cells; NA=Not active; type: functional, cell-based, Homo sapiens; method in brief: as §2

SMILES | pIC50 [11] | pIC50 [12] | CC50 (CCRF-CEM) [µM] | EC50 (CEM-SS [16]) | further results
CCCCCC=C(c1cc(Br)c(OC)c(C(=O)OC)c1)c1cc(Br)c(OC)c(C(=O)OC)c1 | – | – | – | – | Fold resistance (CEM-SS [1]): >8; Fold resistance (CEM-SS [2]): >8; Fold resistance (CEM-SS [3]): No significant changed; Fold resistance (CEM-SS [4]): >8; Fold resistance (CEM-SS [5]): 2; Fold resistance (CEM-SS [6]): Enhanced sensitivity; Fold resistance (CEM-SS [7]): >8; Fold resistance (CEM-SS [8]): Enhanced sensitivity; Fold resistance (CEM-SS [9]): >8
COC(=O)CCCCC=C(c1cc(Cl)c(OC)c(C(=O)OC)c1)c1cc(Cl)c(OC)c(C(=O)OC)c1 | 5.47 | 6.33 | 152 | – | selectivity ratio [10]: 101; pEC50 (CEM-SS [13]): 5.82
CCC1(CCCC=C(c2cc(Cl)c(OC)c(C(=O)OC)c2)c2cc(Cl)c(OC)c(C(=O)OC)c2)OCCO1 | – | – | 19.9 | Not Active | IC50 [14]: Not Active; IC50 [15]: Not Active
CCNC(=O)OCCCCC=C(c1cc(Cl)c(OC)c(C(=O)OC)c1)c1cc(Cl)c(OC)c(C(=O)OC)c1 | 5.92 | 5.49 | 8.4 | Not Active | –
CCC(=O)CCCC=C(c1cc(Cl)c(OC)c(C=O)c1)c1cc(Cl)c(OC)c(C=O)c1 | – | – | 1.13 | – | EC50 (CEM-SS [17]): Not Active
COC(=O)c1cc(C(=CCCCC=O)c2cc(Cl)c(OC)c(C(=O)OC)c2)cc(Cl)c1OC | 5.38 | 5.31 | 9.6 | Not Active | –
